HTR1E agonist: activates the human 5-HT1E serotonin receptor; P28566; CHO 5-HT1E Ga15 NFAT-bla reporter, FRET; 0% DMSO wells, 100% control agonist wells; activation, % at 6 µM; 65,000 tested, 0.69% active;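 active = activation above a set limit, the screen-wide mean activation plus 3 SD, cut at about 8.5% in these data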
HTR1A agonist: agonists of human 5-HT1a serotonin receptor. 65,000 tested, 0.56% active. activation, % at 10 µM. P08908. AID 567. CHO 5-HT1a Ga15 NFAT-bla reporter, FRET ratio; 0% basal, 100% maximal reference agonist;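 active = activation above the screen-wide mean activation plus 3 SD, cut at about 19% in these data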
Target sequence (P08908 whole entry, looked up): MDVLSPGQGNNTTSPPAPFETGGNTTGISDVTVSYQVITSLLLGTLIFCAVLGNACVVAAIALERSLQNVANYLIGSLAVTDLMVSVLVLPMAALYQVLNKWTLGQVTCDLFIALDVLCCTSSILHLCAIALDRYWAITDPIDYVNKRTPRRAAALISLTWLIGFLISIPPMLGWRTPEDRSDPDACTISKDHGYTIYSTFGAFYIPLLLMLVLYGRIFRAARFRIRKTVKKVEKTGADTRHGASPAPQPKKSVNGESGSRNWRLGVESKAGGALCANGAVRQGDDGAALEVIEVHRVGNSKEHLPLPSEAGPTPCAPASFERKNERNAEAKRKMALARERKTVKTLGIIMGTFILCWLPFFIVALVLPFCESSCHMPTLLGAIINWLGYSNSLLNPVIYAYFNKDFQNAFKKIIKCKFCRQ
HEK293 NFkB inh: lowers PMA/ionomycin-induced NF-kB signal in HEK293 cells | HEK-293 NF-kB luciferase reporter, luminescence | inhibition, % at 3 µM | 62,000 tested, 0.21% active;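 active = inhibition above the mean of all tested compounds plus 3 SD, cut at about 40% in these data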
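System: NF-kB luciferase reporter HEK-293 cells | Replication: Single test | Control set: DMSO vs reference inhibitor | Evaluation: % inhibition | Schedule: 1 h pretreatment, 16 h stimulation, 37 °C | Probe or stimulus: PMA with ionomycin | Compound dosing: One dose, 3 µM | Detection: Luciferase luminescence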
5-HT1A blocker: antagonists of human 5-HT1a serotonin receptor; CHO 5-HT1a Ga15 NFAT-bla reporter, antagonist mode; inhibition, % at 10 µM; 62,000 tested, 0.68% active; P08908;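 active = inhibition above the mean of all tested compounds plus 3 SD, cut at about 43% in these data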;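 also: receptor stimulated by 5-CT agonist at 100 nM near EC80; beta-lactamase reporter measured by ratiometric fluorescence of a cleavable substrate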
5HT1E antag: 5-HT1E (human) receptor antagonism | 65,000 tested, 0.99% active | inhibition, % at 6 µM | CHO 5-HT1E Ga15 NFAT-bla reporter, FRET, antagonist | AID 571;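 active = inhibition above a set limit, the mean inhibition across every tested compound plus 3 SD, cut at about 29% in these data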;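 also: signal is the 460 over 535 nm emission ratio of beta-lactamase substrate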
Large screens that a line does not name were inactive. Only some compounds are listed: those with a hit (about 2.6% of all), similar ones and a draw of the others.

COc1cc2c(cc1OC)C1=C(C#N)CN(C3CCCCC3)CN1CC2	none
COc1ccccc1N1CCN(c2ccc(-c3ccccc3)nn2)CC1	5HT1E antag 51
CC(=O)OC1=C(C#N)Cn2ccc3cccc1c32	none
COc1ccc(CC(=O)Nc2cc(C)c3c(=O)oc4ccccc4c3n2)cc1	none
COc1ccc(OCC(O)Cn2c(=N)n(CCN3CCCCC3)c3ccccc32)cc1 (configuration not stated)	none
Cc1nnc2n1N=CC=C(c1ccccc1)S2	5HT1E antag 30
CCOC(=O)c1cnc(-n2nc(C)cc2C)nc1NC1CCCCC1	5-HT1A blocker 47.9
CS(=O)(=O)N(CC(=O)N1CCCCCC1)c1ccccc1	HTR1E agonist 32
CCCCC(=O)NC(Nc1cc(C)ccn1)(C(=O)OCC)C(F)(F)F (configuration not stated)	none
c1ccc2[nH]c(SCCN3CCOCC3)nc2c1	none
Cc1nnc2n1N=CC=C(C(C)(C)C)S2	none
COc1ccccc1-n1c(SCC(=O)Nc2cccc(C)c2)nc2c(c1=O)SCC2	none
CC(=O)Oc1ccc(N2C(=O)C3C(C2=O)C2(C)C=CC3(C)O2)cc1 (configuration not stated)	5-HT1A blocker 85, 5HT1E antag 64
CSc1ccccc1NC(=O)c1cccnc1	HTR1E agonist 48.1
Cc1ccccc1-n1c(SCc2ccccn2)nc2n[nH]c(C)c2c1=N	5HT1E antag 56.8
COc1ccc(N2CCN(S(=O)(=O)c3cccs3)CC2)cc1	HTR1A agonist 26
N#Cc1nc(COc2ccc(Cl)cc2Cl)oc1N1CCN(c2ccccc2)CC1	5-HT1A blocker 57
CCCSc1nnc(NC(=O)Nc2ccccc2)s1	none (no result: HEK293 NFkB inh, 5-HT1A blocker)
COc1cc2c(cc1OC)C1=C(C#N)CCC(=O)N1CC2	5HT1E antag 49
Cn1c(=O)[nH]c(=O)c2[nH]c(CN3CCN(Cc4ccccc4)CC3)nc21	none
Fc1ccccc1COc1cccc(/C=N/n2cnnc2)c1	none
CC1(C)Cc2c(c(=S)nc(-c3ccccc3)n2CCOCCO)CO1	HTR1E agonist 18
CCOP(=O)(c1ccc(N(C)C)cc1)C(O)c1ccc(Cl)cc1 (configuration not stated)	none
CC1(C)CC(=O)C(C=NCCN2CCN(C(=O)C34CC5CC(CC(C5)C3)C4)CC2)=C(O)C1	none (no result: HEK293 NFkB inh, 5-HT1A blocker)
N#Cc1c(N)nc(SC2CCCCC2=O)c(C#N)c1-c1ccco1 (configuration not stated)	5HT1E antag 42
CCOC(=O)c1cccc(NC(=O)CSc2nnc(-c3cccnc3)n2C)c1	none
CCC(CC)C(=O)Nc1cc(C)c2c(=O)oc3ccccc3c2n1	5HT1E antag 31
CC(C)Cn1c(N)c(C(=O)COC(=O)c2ccc3ccccc3n2)c(=O)n(C)c1=O	none
COc1ccc(NS(=O)(=O)c2cc(C)ccc2NC(=O)c2cc(C)oc2C)cc1	5-HT1A blocker 63, 5HT1E antag 61
Cc1ccc(C)c(OCCCC(=O)Nc2ccc(N3CCOCC3)cc2)c1	HTR1A agonist 26
CSc1ccccc1NC(=O)c1ccco1	none
COc1ccc(C(C)NC(=O)C2CCCO2)cc1OC (configuration not stated)	none
CCNc1nnc(-c2ccc(C)cc2)o1	none
CCOc1ccc(C2Oc3nc(SC)nnc3-c3ccccc3N2C(C)=O)cc1OC (configuration not stated)	none
CCCCn1c(=O)[nH]c(=O)c2c1nc(-c1ccncc1)n2CCOC	HTR1A agonist 269.9
CCCCCCc1cc2cc(-c3nnc(-c4ccccc4O)o3)c(=O)oc2cc1O	HTR1A agonist 49 (no result: HEK293 NFkB inh, 5-HT1A blocker)
CCOC(=O)c1c(NC(=O)C(F)(OC)C(F)(F)F)sc(C(=O)N2CCCCC2)c1C (configuration not stated)	none
c1ccc(Cn2nnnc2C(c2cccnc2)N2CCN(c3ccccc3)CC2)cc1 (configuration not stated)	none
COCCn1c(COc2cccc(OC)c2)nnc1SCC(=O)N1CCOCC1	HTR1E agonist 18.8
CCn1nc(C(=O)O)c(=O)c2cc3c(cc21)OCO3	none (no result: HEK293 NFkB inh, 5-HT1A blocker)
C#CCNc1cc(C)nc2ncnn12	none
COc1cc2c(O)c3c(c(-c4ccc5c(c4)OCO5)c2cc1OC)C(=O)OC3	5HT1E antag 34
COc1ccc(N2CCN(c3oc(COc4ccc(Cl)cc4Cl)nc3C#N)CC2)cc1	5-HT1A blocker 59
COc1cccc(C(=O)CSc2nnc(CNS(C)(=O)=O)n2-c2ccc(C)cc2)c1	none
c1ccc2c(-n3cccn3)cccc2c1	none
CCC(C(=O)Nc1nnc(-c2ccco2)s1)c1ccccc1 (configuration not stated)	none
CCOC(=O)CSc1cccc2cccnc12	5HT1E antag 39.7
Cn1c(C(=O)N2CCCC(C(=O)NCc3ccc4c(c3)OCO4)C2)cc2sccc21 (configuration not stated)	none
COC(=O)C1CCCN1C(C(=O)NC1CCCCC1)c1ccc(Cl)cc1 (configuration not stated)	none
CCOC(=O)Nc1ccc2c(c1)N(C(=O)CCN(C)C)c1ccccc1S2	5-HT1A blocker 45.6
Fc1cccc(Nc2cc(-n3cccn3)ncn2)c1	none
CCN1CCN(c2ncnc3c2cnn3-c2ccc(Cl)cc2)CC1	none
Cc1ccc(OCC(O)Cn2c(=N)n(CCN3CCCCC3)c3ccccc32)cc1 (configuration not stated)	5-HT1A blocker 43
O=c1c2ccccc2nc(-c2ccco2)n1Cc1ccccc1	none
CCCn1nc(NC(=O)c2cccs2)c2cc3cc(OC)ccc3nc21	none
Cc1sc2ncn(CC(=O)NCCCC(=O)N3CCN(c4ncccn4)CC3)c(=O)c2c1C	none
CC(=O)c1cccc(NC(=O)COc2ccc(S(=O)(=O)N3CCCCC3)cc2)c1	none
COc1ccc(OC)c(S(=O)(=O)Nc2ccc(O)c(Sc3ncn[nH]3)c2)c1	none
CCNc1nc(SCc2ccccc2)nc(N2CCOCC2)n1	5HT1E antag 36
Cc1ccc(-c2cc(C(F)(F)F)c(C#N)c(SCCC#N)n2)o1	HTR1A agonist 34
CCN(CC)C(=O)Sc1cccc2cccnc12	none
COc1cccc(NC(=O)CSc2nnc(-c3cc(C)n(-c4ccccc4)c3C)o2)c1	HEK293 NFkB inh 41
CC1Cc2ccccc2N1C(=O)c1cc2c(=O)n3ccccc3nc2n1C (configuration not stated)	5HT1E antag 39
O=C(CCCc1cccs1)N1CCN(S(=O)(=O)c2ccccc2Br)CC1	none
CCCNC(=O)c1c(N)n(-c2cc(OC)cc(OC)c2)c2nc3ccccc3nc12	HTR1E agonist 12, HTR1A agonist 30
CCOC(=O)CCN(Cc1cccs1)S(=O)(=O)c1ccc(Cl)cc1	none
Cn1cnc(S(=O)(=O)NCc2cccs2)c1	none
COc1ccccc1S(=O)Cc1ccc(C(=O)NCCc2ccc(Cl)cc2)o1 (configuration not stated)	none
COc1ccc(-c2nc(N)nc(C)c2Oc2ccccc2Br)c(O)c1	none
Cc1ccc(NC(=O)CCNS(=O)(=O)c2ccc3c(c2)oc(=O)n3C)cc1	HTR1E agonist 32
Cc1nc(SCC#N)c2c(C)c(C)sc2n1	5HT1E antag 35

Screens (PubChem)
